# In paper PMC3778256 (Epilepsy research, 2012):
# What was measured:
# [1] = test system: P-glycoprotein (Pgp) at the blood-brain barrier; conditions: naïve rats, 15 mg/kg; ref Kuntner et al. 2010; cited from earlier work
# human MDR1 (Pgp) [2] = target: T1, human MDR1 (Pgp) (Homo sapiens, UniProt P08183); conditions: tariquidar 0.5 μM; ref Luna-Tortós et al. 2008; cited from earlier work
# [3] = target: multidrug resistance proteins (MRPs) at the murine BBB (Mus musculus, UniProt O35379); conditions: single 60-min PET scans, n = 4 each
# [4] = test system: multidrug resistance proteins (MRPs) at the murine BBB; conditions: wild-type mice, MK571 20 mg/kg iv 30 min before scan
# [5] = test system: P-glycoprotein (Pgp) at the blood-brain barrier
# [6] = Radio-HPLC analysis of radiolabelled metabolites in rat plasma and brain; conditions: 40 min after injection
# [7] = test system: P-glycoprotein (Pgp) at the blood-brain barrier; experiment: Paired small-animal PET scans in rats before and after tariquidar
# [8] = Plasma protein binding by ultrafiltration; type: in vitro ADME; conditions: rat plasma, n = 3
# murine Mdr1a (Pgp) = murine Mdr1a (Pgp) (Mus musculus, UniProt P21447); experiment: Concentration equilibrium transport assay in LLC-Mdr1a cells; type: cell-based; conditions: 50 μM both chambers, 6 h, with/without tariquidar 0.5 μM
# Sequence of murine Mdr1a (Pgp) (P21447 whole entry): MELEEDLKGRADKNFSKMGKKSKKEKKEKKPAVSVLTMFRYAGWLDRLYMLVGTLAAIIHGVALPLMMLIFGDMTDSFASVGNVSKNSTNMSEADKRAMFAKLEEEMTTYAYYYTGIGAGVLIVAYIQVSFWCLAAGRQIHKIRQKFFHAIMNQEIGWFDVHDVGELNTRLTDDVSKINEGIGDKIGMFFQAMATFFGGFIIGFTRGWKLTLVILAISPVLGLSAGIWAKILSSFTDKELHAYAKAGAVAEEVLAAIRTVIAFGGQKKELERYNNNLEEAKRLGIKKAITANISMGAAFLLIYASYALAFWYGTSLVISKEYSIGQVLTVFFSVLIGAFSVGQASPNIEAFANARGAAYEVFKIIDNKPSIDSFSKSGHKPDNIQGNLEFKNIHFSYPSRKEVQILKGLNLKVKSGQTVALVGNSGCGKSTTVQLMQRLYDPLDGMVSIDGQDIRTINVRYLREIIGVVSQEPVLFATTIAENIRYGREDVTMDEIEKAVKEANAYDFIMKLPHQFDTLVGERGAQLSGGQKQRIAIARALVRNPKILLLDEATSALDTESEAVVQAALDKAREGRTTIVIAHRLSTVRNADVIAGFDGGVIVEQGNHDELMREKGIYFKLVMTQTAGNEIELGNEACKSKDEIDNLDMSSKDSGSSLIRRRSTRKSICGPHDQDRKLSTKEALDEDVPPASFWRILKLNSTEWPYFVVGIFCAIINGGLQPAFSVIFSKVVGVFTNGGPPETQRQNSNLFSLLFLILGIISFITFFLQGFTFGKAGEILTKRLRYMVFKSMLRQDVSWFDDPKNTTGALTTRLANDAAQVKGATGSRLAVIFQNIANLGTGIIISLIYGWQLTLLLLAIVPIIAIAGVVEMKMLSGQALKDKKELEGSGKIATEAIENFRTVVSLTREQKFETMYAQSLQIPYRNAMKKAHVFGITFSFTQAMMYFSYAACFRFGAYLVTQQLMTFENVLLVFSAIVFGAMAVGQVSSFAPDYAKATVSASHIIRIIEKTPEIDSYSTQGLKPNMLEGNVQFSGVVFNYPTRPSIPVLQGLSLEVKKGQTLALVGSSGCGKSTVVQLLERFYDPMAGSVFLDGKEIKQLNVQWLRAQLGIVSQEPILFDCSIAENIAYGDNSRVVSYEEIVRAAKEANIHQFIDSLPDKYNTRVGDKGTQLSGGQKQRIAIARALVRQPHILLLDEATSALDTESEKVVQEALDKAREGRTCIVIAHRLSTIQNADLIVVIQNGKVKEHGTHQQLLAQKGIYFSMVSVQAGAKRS
# human MRP1 = human MRP1 (Homo sapiens, UniProt P33527); experiment: Concentration equilibrium transport assay in LLC-MRP1 cells; type: cell-based; conditions: 50 μM both chambers, 6 h, with/without MK571 50 μM
# Sequence of human MRP1 (P33527 whole entry): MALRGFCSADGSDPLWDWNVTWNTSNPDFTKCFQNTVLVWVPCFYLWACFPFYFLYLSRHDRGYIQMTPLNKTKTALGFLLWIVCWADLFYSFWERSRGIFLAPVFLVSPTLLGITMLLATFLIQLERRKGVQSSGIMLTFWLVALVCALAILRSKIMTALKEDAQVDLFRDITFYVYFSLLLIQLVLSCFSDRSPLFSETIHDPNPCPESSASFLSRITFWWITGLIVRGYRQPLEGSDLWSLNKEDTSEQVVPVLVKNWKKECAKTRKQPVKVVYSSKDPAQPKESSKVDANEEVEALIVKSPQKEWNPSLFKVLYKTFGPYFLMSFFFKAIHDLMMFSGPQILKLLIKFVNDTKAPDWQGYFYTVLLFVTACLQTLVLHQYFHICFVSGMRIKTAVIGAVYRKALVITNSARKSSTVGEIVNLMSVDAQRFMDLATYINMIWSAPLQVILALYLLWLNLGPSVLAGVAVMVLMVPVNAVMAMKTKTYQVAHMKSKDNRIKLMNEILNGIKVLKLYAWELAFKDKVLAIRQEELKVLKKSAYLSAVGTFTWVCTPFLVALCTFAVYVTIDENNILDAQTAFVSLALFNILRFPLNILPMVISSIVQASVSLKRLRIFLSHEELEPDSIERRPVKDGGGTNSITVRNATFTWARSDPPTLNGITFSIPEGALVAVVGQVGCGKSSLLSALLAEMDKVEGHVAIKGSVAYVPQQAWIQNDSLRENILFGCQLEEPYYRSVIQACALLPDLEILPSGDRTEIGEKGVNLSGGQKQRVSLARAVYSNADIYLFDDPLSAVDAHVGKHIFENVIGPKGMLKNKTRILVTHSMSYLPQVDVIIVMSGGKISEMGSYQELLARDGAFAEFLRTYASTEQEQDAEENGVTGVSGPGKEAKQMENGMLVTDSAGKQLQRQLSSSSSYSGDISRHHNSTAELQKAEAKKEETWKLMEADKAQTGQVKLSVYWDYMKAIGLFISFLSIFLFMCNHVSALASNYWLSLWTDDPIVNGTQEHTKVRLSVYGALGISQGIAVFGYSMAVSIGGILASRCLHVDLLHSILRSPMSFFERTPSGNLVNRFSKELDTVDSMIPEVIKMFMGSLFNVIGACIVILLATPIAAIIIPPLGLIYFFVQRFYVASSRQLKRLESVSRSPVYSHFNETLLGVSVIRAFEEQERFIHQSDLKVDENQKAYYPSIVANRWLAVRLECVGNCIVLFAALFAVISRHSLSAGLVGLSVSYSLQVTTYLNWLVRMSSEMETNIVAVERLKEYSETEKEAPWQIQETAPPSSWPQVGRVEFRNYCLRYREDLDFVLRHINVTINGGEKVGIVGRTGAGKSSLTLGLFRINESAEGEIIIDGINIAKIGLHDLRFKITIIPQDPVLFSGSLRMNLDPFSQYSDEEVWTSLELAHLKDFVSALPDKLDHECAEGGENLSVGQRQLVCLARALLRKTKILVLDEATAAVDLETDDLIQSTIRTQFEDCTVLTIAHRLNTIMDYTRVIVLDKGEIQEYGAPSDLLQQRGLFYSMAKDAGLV
# In short: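 LLC-PK1 transfected with MRP1, ≤13 passages, seeded at 0.3 × 10^6 cells/cm2 on polyester filters; assayed 5–7 days post-confluence in Opti-MEM after 1 h pre-incubation ± MK571 50 µM. Test compound 50 µM in both chambers; both sampled at 60, 120, 240, 360 min; 37°C, 5% CO2, 50 rpm; triplicate. Integrity: TEER, [14C]mannitol; calcein-AM 1 µM positive control.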
# human MDR1 (Pgp) [9] = target: T1, human MDR1 (Pgp); experiment: Concentration equilibrium transport assay in LLC-MDR1 cells; type: cell-based; conditions: 50 μM both chambers, 6 h, with/without tariquidar 0.5 μM
# T1 sequence (P08183 whole entry): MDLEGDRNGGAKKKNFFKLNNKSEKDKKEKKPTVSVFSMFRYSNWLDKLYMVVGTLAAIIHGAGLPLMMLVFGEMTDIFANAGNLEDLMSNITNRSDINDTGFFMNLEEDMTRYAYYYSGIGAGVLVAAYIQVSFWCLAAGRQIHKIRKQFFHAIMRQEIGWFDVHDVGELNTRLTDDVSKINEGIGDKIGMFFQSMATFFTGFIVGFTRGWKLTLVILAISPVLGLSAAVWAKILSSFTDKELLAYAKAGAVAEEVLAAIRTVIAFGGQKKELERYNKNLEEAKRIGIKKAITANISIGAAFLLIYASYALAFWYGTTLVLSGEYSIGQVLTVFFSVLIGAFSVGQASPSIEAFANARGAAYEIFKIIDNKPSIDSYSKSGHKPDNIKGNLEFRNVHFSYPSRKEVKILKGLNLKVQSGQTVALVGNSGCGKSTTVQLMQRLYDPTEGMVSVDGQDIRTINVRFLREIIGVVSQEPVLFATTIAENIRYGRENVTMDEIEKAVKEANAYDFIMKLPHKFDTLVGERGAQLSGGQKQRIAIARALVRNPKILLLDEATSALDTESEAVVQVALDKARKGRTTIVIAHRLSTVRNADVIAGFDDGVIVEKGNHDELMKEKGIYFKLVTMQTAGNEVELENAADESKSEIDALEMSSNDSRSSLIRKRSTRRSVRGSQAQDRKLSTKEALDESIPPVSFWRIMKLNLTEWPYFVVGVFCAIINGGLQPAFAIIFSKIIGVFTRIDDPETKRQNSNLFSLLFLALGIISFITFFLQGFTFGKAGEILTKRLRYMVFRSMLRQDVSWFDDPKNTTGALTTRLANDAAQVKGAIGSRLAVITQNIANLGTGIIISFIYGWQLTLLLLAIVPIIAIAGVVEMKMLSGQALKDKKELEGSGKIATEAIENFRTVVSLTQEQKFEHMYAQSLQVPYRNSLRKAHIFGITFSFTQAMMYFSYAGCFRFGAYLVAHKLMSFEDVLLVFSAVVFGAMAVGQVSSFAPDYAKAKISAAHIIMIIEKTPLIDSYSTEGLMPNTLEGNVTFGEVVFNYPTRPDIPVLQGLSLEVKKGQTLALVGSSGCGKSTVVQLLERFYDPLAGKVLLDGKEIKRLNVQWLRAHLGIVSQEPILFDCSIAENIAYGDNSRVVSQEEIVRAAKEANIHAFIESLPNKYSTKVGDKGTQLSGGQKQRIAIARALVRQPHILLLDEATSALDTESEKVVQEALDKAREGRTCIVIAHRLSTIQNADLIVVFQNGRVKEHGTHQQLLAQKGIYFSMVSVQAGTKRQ
smiles,measurement,setting,value
COc1cc2c(cc1OC)CN(CCc1ccc(NC(=O)c3cc(OC)c(OC)cc3NC(=O)c3cnc4ccccc4c3)cc1)CC2 [tariquidar],inhibition of Pgp at the BBB,[1],completely inhibit Pgp
CCC1(c2ccccc2)C(=O)NC(=O)NC1=O [phenobarbital],inhibition of MDR1 transport by tariquidar,human MDR1 (Pgp) [2],54%
CCC1(c2ccccc2)C(=O)NC(=O)N([11CH3])C1=O (centres unmarked) [[^11C]mephobarbital],"Brain uptake, wild-type versus Mrp1(-/-) mice",[3],did neither differ
same,"Brain uptake, untreated versus MK571 pretreated mice",[4],did neither differ
same,"Blood activity concentrations (SUV), comparison of groups and scans","[5]; 25 and 60 min, wild-type and Mdr1a/b(-/-) mice, scan 1 and 2, three comparisons excepted (p < 0.05)",similar
same,"Brain AUC0-60, wild-type versus Mdr1a/b(-/-) mice","[5]; scan 1 and scan 2, respectively, n = 3 each",not significantly different
same,"Brain AUC0-60, scan 2 relative to scan 1","[5]; wild-type mice, tariquidar 15 mg/kg, p = 0.013",significantly decreased
same,total activity in brain in the form of unchanged parent,"[6]; rat brain tissue extracts, n = 5",96±6%
same,total activity in plasma as unchanged parent,[6]; rat plasma,> 85%
same,Peak brain activity uptake (SUV),"[7]; scan 1 (before tariquidar), about 1 min after iv injection, n = 3",3.1±0.2 SUV
same,brain-to-blood AUC0-60 ratio,"[7]; scan 1 (before tariquidar), n = 3",2.0±0.5
same,brain-to-blood AUC0-60 ratio in scan 1 as compared to (R)-[11C]verapamil,"[7]; scan 1, Supplementary Fig. S1",two times higher
same,brain-to-blood AUC0-60 ratio,"[7]; scan 2 (after tariquidar 15 mg/kg iv), n = 3",2.4±0.3
same,fraction unbound in plasma,[8],0.21±0.05
"CCC1(c2ccccc2)C(=O)NC(=O)N(C)C1=O (centres unmarked) [mephobarbital, methylphenobarbital]",basolateral-to-apical transport by murine Mdr1a,murine Mdr1a (Pgp),lack of active transport
same,basolateral-to-apical transport by human MRP1,human MRP1,lack of active transport
same,basolateral-to-apical transport by human MDR1,human MDR1 (Pgp) [9],lack of active transport
